Published values from different studies.
Chymotrypsinogen A: Chymotrypsinogen A (Bos taurus, UniProt P00766)
lecA: PA-I galactophilic lectin (lecA, Pseudomonas aeruginosa, UniProt Q05097)

SMILES | target | effect on | mode | method | pH | Ki [nM]
NC(=O)C1=CN([C@@H]2O[C@H](COP(=O)(O)OP(=O)(O)OC[C@H]3O[C@@H](n4cnc5c(N)ncnc54)[C@H](O)[C@@H]3O)[C@@H](O)[C@H]2O)C=CC1 | ADH1 (Saccharomyces cerevisiae, UniProt P00330, H49E) | enzyme activity | inhibitor |  |  | 12000
CCCC[C@H](NC(=O)[C@H](CCC(N)=O)NC(=O)[C@H](CO)NC(=O)CCCCCN)C(=O)N[C@@H](Cc1ccccc1)B(O)O | Chymotrypsinogen A | enzyme activity | inhibitor | fluorescence |  | 3.77
OCC(F)(F)F | ADH1 (Saccharomyces cerevisiae, UniProt P00330, W83R) | enzyme activity | inhibitor |  |  | 980000
O=C(Cn1cc(CCN2CCN(c3cc4c(cc3F)c(=O)c(C(=O)O)cn4C3CC3)CC2)nn1)Nc1ccc(S[C@@H]2O[C@H](CO)[C@H](O)[C@H](O)[C@H]2O)cc1 | lecA | ligand displacement |  | FP |  | 1480
CCn1c(-c2nc3cc(C(=O)N4CCC[C@@H](N)C4)cc(OC)c3n2C)cc2cccnc21 | Protein-arginine deiminase type-3 (PADI3, Homo sapiens, UniProt Q9ULW8) | enzyme activity | inhibitor |  |  | 925000
[N-]=[N+]=NCCCCC(=O)Nc1ccc(S[C@@H]2O[C@H](CO)[C@H](O)[C@H](O)[C@H]2O)cc1 | lecA | ligand displacement |  | FP |  | 3670
CCCC[C@H](NC(=O)[C@H](CCC(N)=O)NC(=O)[C@H](CO)NC(=O)[C@H](C)NC(=O)CCCCCN)C(=O)N[C@@H](CCCBr)B(O)O | Chymotrypsinogen A | enzyme activity | inhibitor | fluorescence |  | 166
Cc1ccc2c(c1)c1c3n2CCNC3CCC1 (stereo not shown) | Amine oxidase [flavin-containing] A (Maoa, Rattus norvegicus, UniProt P21396) | enzyme activity | inhibitor |  | pH 7.5 | 770
O=C(CCCCn1cc(CCN2CCN(c3cc4c(cc3F)c(=O)c(C(=O)O)cn4C3CC3)CC2)nn1)Nc1ccc(S[C@@H]2O[C@H](CO)[C@H](O)[C@H](O)[C@H]2O)cc1 | lecA | ligand displacement |  | FP |  | 2700
CCCC[C@H](NC(=O)[C@H](CCC(N)=O)NC(=O)[C@H](CO)NC(=O)[C@H](C)NC(=O)CCCCCN)C(=O)N[C@@H](Cc1ccccc1)B(O)O | Chymotrypsinogen A | enzyme activity | inhibitor | fluorescence |  | 36.2
NC(=O)C1=CN([C@@H]2O[C@H](COP(=O)(O)OP(=O)(O)OC[C@H]3O[C@@H](n4cnc5c(N)ncnc54)[C@H](O)[C@@H]3O)[C@@H](O)[C@H]2O)C=CC1 | ADH1 (Saccharomyces cerevisiae, UniProt P00330, W55R) | enzyme activity | inhibitor |  |  | 570000
[N-]=[N+]=NCCC(=O)Nc1ccc(S[C@@H]2O[C@H](CO)[C@H](O)[C@H](O)[C@H]2O)cc1 | lecA | ligand displacement |  | FP |  | 3960
CCCC[C@H](NC(=O)[C@H](CCC(N)=O)NC(=O)[C@H](CO)NC(=O)C[C@@H](Cc1ccc2ccccc2c1)NC(=O)CCCCCN)C(=O)N[C@@H](Cc1ccccc1)B(O)O | Chymotrypsinogen A | enzyme activity | inhibitor | fluorescence |  | 7.21
